Results taken from ChEMBL document CHEMBL1955747, “Maximizing lipophilic efficiency: the use of Free-Wilson analysis in the design of inhibitors of acetyl-CoA carboxylase” (J Med Chem, 2012).
Values after ≈ are worked out from the molar mass of the structure shown.

Legend:
[1] = biological target: Acetyl-CoA carboxylase 1 (Rattus norvegicus, UniProt P11497); assay: Inhibition of rat liver Acetyl-CoA carboxylase 1 using acetyl-CoA as substrate preincubated for 10 mins prior substrate addition measured after 20 mins by luminescence counting
In short: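 Each IC50 comes from single-point inhibition data run in triplicate. The reported value is the arithmetic mean of at least three independent replicates ± SEM.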

[2] = biological target: Acetyl-CoA carboxylase 2 (Homo sapiens, UniProt O00763); assay: Inhibition of human Acetyl-CoA carboxylase 2 expressed in CHO cells after 1 hr by fluorescence assay; type: cell-based
[3] = Intrinsic clearance in human liver microsomes; type: ADME, Microsome; settings: read-out: CLH
[4] = Aqueous solubility at pH 6.5; type: physicochemical; settings: buffer
[5] = Permeability across dog RRCK cells; type: ADME, cell-based, Canis lupus familiaris, MDCKII-LE; settings: MDCK, read-out: permeability
[6] = Plasma clearance in po dosed Sprague-Dawley rat; type: ADME, organism-based
[7] = tested on: Rattus norvegicus; assay: Volume of distribution at steady state in po dosed Sprague-Dawley rat; type: ADME, organism-based; settings: in vivo
[8] = Half life in po dosed Sprague-Dawley rat; type: ADME, organism-based; settings: in vivo
[9] = Oral bioavailability in Sprague-Dawley rat; type: ADME, organism-based; settings: in vivo
[10] = Fraction unbound in Sprague-Dawley rat plasma; type: ADME, cell-free
[11] = tested on: Rattus norvegicus; assay: Antidiabetic activity in po dosed Sprague-Dawley rat assessed as inhibition of malonyl-CoA production in liver after 2 hrs by LC-MS analysis; type: functional
[12] = tested on: Rattus norvegicus; assay: Antidiabetic activity in po dosed Sprague-Dawley rat assessed as inhibition of malonyl-CoA production in quadriceps after 2 hrs by LC-MS analysis; type: functional
[13] = tested on: Rattus norvegicus; assay: Antidiabetic activity in Sprague-Dawley rat assessed as inhibition of malonyl-CoA production in liver at 50 mg/kg, po after 2 hrs by LC-MS analysis; type: functional
[14] = tested on: Rattus norvegicus; assay: Antidiabetic activity in Sprague-Dawley rat assessed as inhibition of malonyl-CoA production in quadriceps at 50 mg/kg, po after 2 hrs by LC-MS analysis; type: functional
[15] = Aqueous solubility at pH 7.4; type: physicochemical; settings: buffer

Sequence of Acetyl-CoA carboxylase 2 (O00763 whole entry): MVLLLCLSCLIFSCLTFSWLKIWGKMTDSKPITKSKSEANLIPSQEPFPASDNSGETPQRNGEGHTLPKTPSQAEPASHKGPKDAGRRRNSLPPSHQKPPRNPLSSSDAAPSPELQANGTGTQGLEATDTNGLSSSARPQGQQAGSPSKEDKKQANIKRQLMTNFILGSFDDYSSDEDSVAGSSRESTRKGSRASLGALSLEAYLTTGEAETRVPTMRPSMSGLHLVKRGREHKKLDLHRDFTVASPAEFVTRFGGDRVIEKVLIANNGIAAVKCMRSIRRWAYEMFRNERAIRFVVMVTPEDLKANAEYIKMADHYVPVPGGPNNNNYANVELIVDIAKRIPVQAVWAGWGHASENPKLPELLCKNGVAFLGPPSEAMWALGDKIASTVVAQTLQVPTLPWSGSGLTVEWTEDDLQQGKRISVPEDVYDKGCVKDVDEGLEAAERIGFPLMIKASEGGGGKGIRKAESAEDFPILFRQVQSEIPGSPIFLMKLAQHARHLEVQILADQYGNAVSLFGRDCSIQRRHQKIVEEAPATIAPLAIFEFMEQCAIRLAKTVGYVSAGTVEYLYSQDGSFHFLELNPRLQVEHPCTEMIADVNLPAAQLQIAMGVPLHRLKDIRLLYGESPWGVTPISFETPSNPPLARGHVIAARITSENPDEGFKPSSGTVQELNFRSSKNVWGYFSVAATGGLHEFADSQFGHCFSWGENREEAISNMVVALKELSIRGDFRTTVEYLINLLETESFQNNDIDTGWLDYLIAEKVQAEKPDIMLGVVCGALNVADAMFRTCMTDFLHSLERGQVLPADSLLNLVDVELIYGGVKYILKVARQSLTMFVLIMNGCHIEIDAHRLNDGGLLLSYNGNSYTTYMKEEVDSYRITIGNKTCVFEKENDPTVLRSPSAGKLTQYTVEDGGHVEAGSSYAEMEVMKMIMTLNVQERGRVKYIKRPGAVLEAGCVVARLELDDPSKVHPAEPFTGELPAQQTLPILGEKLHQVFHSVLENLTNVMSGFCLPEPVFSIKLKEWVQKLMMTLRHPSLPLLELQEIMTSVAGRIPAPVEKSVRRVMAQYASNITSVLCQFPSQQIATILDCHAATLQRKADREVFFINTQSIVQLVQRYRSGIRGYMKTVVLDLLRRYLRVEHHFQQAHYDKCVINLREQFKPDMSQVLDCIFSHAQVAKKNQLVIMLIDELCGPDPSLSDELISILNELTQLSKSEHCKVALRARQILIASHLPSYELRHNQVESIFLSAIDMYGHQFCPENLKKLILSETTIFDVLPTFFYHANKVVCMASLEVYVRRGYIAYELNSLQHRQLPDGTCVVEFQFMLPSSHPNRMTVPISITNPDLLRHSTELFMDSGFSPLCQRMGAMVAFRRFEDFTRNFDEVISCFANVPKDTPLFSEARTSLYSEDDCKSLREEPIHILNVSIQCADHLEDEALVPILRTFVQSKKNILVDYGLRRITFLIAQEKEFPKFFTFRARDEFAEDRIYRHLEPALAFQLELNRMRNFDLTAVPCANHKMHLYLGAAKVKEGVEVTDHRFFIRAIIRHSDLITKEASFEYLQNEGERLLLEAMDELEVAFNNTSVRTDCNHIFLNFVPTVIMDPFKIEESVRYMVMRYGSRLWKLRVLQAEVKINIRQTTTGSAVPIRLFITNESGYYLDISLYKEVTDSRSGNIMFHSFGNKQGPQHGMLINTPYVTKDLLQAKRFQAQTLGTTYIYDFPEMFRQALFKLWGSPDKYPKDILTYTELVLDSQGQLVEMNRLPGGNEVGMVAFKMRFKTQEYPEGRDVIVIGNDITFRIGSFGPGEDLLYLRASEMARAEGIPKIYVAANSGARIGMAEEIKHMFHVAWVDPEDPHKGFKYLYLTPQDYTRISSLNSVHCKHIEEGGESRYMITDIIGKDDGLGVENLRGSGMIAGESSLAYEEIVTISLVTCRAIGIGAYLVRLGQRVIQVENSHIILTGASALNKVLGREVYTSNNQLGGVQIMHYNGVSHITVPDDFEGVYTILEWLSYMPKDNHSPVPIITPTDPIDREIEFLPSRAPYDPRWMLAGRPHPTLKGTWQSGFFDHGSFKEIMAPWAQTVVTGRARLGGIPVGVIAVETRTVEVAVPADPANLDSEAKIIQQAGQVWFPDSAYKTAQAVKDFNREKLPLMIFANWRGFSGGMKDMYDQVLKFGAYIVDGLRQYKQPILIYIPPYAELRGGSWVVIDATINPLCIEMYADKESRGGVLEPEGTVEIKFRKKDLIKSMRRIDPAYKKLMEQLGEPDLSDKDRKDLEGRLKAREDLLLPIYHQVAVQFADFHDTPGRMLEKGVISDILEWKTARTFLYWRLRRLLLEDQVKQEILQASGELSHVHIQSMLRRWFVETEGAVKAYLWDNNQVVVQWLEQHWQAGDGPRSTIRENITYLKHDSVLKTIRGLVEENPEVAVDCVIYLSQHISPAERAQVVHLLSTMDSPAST

IC50 [1]	IC50 [2]	SMILES	other results
11.5 nM		CCOc1cc(C(=O)N2CCC3(CC2)CC(=O)c2nn(CC)c(C)c2O3)cc2c(C)n[nH]c12	
12 nM	14 nM	Cc1n[nH]c2c(C)cc(C(=O)N3CCC4(CC3)CC(=O)c3nn(C(C)C)cc3O4)cc12	CLint scaled [3]: < 8 mL/min/kg
12 nM	13 nM	CCn1nc2c(c1C)OC1(CCN(C(=O)c3cc(C)c4[nH]nc(C)c4c3)CC1)CC2=O	
17 nM		CC(C)(C)n1cc2c(n1)C(=O)CC1(CCN(C(=O)c3ccc4nc[nH]c4c3)CC1)O2	CLint scaled [3]: < 8 mL/min/kg; solubility [4]: 300 µM (≈ 122 µg/mL); Papp [5]: 10.9 ×10⁻⁶ cm/s; CL/F [6]: 26 mL/min/kg; Vdss [7]: 2.3 L/kg; half-life [8]: 252 min; bioavailability [9]: 50%; fraction unbound [10]: 0.55; ED50 [11]: 1.6 mg/kg; ED50 [12]: 2.6 mg/kg; Imax [13]: 78%; Imax [14]: 75%
34 nM	56 nM	CCn1nc2c(c1C)OC1(CCN(C(=O)c3cc(C)c4nc(C)[nH]c4c3)CC1)CC2=O	
	14 nM	Cc1cc(C(=O)N2CCC3(CC2)CC(=O)c2nn(C4CCC4)cc2O3)cc2cn[nH]c12	
62 nM	63 nM	CCn1cc2c(n1)C(=O)CC1(CCN(C(=O)c3cc(C)c4[nH]ncc4c3)CC1)O2	
13 nM	21 nM	Cn1ncc2ccc(C(=O)N3CCC4(CC3)CC(=O)c3nn(C(C)(C)C)cc3O4)cc21	CLint scaled [3]: 13.1 mL/min/kg
49 nM	80 nM	CCn1nc2c(c1C)OC1(CCN(C(=O)c3cc(C)c4nc[nH]c4c3)CC1)CC2=O	
7 nM	6.9 nM	Cc1cc(C(=O)N2CCC3(CC2)CC(=O)c2nn(C(C)(C)C)cc2O3)cc2cn[nH]c12	
31 nM	37 nM	CCc1cc(C(=O)N2CCC3(CC2)CC(=O)c2nn(CC)c(C)c2O3)cc2cn[nH]c12	
370 nM	650 nM	Cc1cc(C(=O)N2CCC3(CC2)CC(=O)c2nn(C)cc2O3)cc2cn[nH]c12	
36 nM		CCc1n[nH]c2ccc(C(=O)N3CCC4(CC3)CC(=O)c3nn(CC)c(C)c3O4)cc12	
	6.6 nM	Cc1nc2c(C)cc(C(=O)N3CCC4(CC3)CC(=O)c3nn(C(C)(C)C)cc3O4)cc2[nH]1	CLint scaled [3]: 15.1 mL/min/kg
9.6 nM	7.4 nM	Cc1cc(C(=O)N2CCC3(CC2)CC(=O)c2nn(C(C)(C)C)cc2O3)cc2[nH]cnc12	CLint scaled [3]: 12.4 mL/min/kg
	23 nM	Cc1cc(C(=O)N2CCC3(CC2)CC(=O)c2nn(C(C)C)cc2O3)cc2cn[nH]c12	
	45 nM	CCCn1cc2c(n1)C(=O)CC1(CCN(C(=O)c3cc(C)c4[nH]ncc4c3)CC1)O2	
100 nM	92 nM	CCn1nc2c(c1C)OC1(CCN(C(=O)c3ccc4[nH]ncc4c3)CC1)CC2=O	
		Cc1n[nH]c2c(C)cc(C(=O)N3CCC4(CC3)CC(=O)c3nn(C5CCOC5)c(C)c3O4)cc12 (configuration not stated)	CLint scaled [3]: 23.1 mL/min/kg
46 nM	63 nM	Cc1cc(C(=O)N2CCC3(CC2)CC(=O)c2nn(C4CCCCC4)cc2O3)cc2cn[nH]c12	
	37 nM	CCn1nc2c(c1C)OC1(CCN(C(=O)c3cc(C)c4[nH]ncc4c3)CC1)CC2=O	
280 nM	470 nM	Cc1cc(C(=O)N2CCC3(CC2)CC(=O)c2nn(C)c(C)c2O3)cc2cn[nH]c12	
		Cc1cc2c(cc1C)C(=O)CC1(CCN(C(=O)c3cc(C)c4[nH]ncc4c3)CC1)O2	CLint scaled [3]: 68 mL/min/kg; solubility [15]: 19 µM (≈ 7.67 µg/mL)
	9.4 nM	Cc1cc(C(=O)N2CCC3(CC2)CC(=O)c2nn(C4CCCC4)cc2O3)cc2cn[nH]c12	
29 nM	42 nM	CCn1nc2c(c1C)OC1(CCN(C(=O)c3ccc4[nH]nc(C)c4c3)CC1)CC2=O	
260 nM		Cc1cc(C(=O)N2CCC3(CC2)CC(=O)c2nn(Cc4ccccc4)cc2O3)cc2cn[nH]c12	
